Results from different studies.
Compare with care: the assays were run in different laboratories.

`COc1cc(Cc2cnc(N)nc2N)cc(OC)c1OC` gave an IC50 of 11.8 mg/L (Toxoplasma gondii; parasite growth, fluorescence; HS27; 96 h, intracellular).
`COc1cc2nc(N3CCN(C(=O)C4COc5ccccc5O4)CC3)nc(N)c2cc1OC` (stereo not shown) gave an IC50 of 8.89 µM (SUNE1; cell growth or viability, MTT; 48 h).
The EC50 of `C=CC(=O)NC1CCN(c2ncc3ncnc(Nc4ccc(Oc5ccc6c(c5)ncn6C)c(C)c4)c3n2)CC1` is reported as 0.0396 µM (Panc1005; cell growth or viability).
The IC50 of `CC(=O)N1N=C(c2ccc(NS(=O)(=O)c3ccc4oc(=O)ccc4c3)cc2)CC1c1ccc(Br)cc1` (stereo not shown) is reported as < 3.91 mg/L (Toxoplasma gondii; parasite growth, fluorescence; HS27; 96 h, intracellular).
With `COC1=CC(=O)c2ccccc2C1=O` the MIC was 12.5 mg/L (Candida tropicalis; microbial growth, broth dilution; ATCC13803; 24 h).
`NNC(=O)c1ccncc1` gave an MIC of 117 µM (Mycolicibacterium smegmatis; microbial growth, broth dilution; ATCC700084).
`Cc1c(C(=O)O)ccc2c3n(nc12)[C@@H]1[C@H](C3)N(CC2CC2)[C@@]2(C(=O)Nc3cc(Cl)ccc32)[C@H]1c1cccc(Cl)c1F` has a GI50 of 0.00119 µM (UACC-812; cell growth or viability).
The IC50 of `Cc1cc(/C=C/C#N)cc(C)c1Nc1ccnc(Nc2ccc(C#N)cc2)n1` is reported as 19.1 µM (SUNE1; cell growth or viability, MTT; 48 h).
With `COc1cccc(/C=N/N2C(=O)c3ccccc3NC2c2cccc(OC)c2O)c1O` (stereo not shown) the MIC was > 256 mg/L (Mycolicibacterium smegmatis; microbial growth, broth dilution; ATCC700084; 72 h).
`C[C@@H]1[C@H](O)[C@@H](C)/C=C/C=C/C=C/C=C/C=C/C=C/C=C/[C@H](O[C@@H]2O[C@H](C)[C@@H](O)[C@H](N)[C@@H]2O)C[C@@H]2O[C@](O)(C[C@@H](O)C[C@@H](O)[C@H](O)CC[C@@H](O)C[C@@H](O)CC(=O)O[C@H]1C)C[C@H](O)[C@H]2C(=O)O` has an MIC of 4 mg/L (Candida tropicalis; microbial growth, broth dilution; ATCC13803; 24 h).
